{
  "source": "ChEMBL document CHEMBL1158600",
  "about": "“Phenanthrenes from Dendrobium nobile and their inhibition of the LPS-induced production of nitric oxide in macrophage RAW 264.7 cells” (Bioorg Med Chem Lett, 2010)",
  "data": [
    {"test_system": "RAW264.7", "assay": "Antiinflammatory activity in mouse RAW264.7 cells assessed as inhibition of LPS-induced NO production", "assay_type": "functional, cell-based", "summary_of_the_method": "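RAW 264.7 cells seeded at 2 × 10^5 cells/mL, stimulated with 1 µg/mL LPS with or without test compound, 37 °C for 24 h. Nitrite in cell-free supernatant measured by Griess reagent (sulfanilamide in phosphoric acid plus N-(1-naphthyl)ethylenediamine), absorbance at 550 nm against sodium nitrite standard curve. IC50 for 50% NO inhibition; triplicate, mean ± SD. Viability checked by CCK assay.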", "units": {"IC50": "µM"}, "values": [
      {"smiles": "COc1c(O)c(O)cc2ccc3cccc(O)c3c12", "note": "[FIMBRIOL B]", "IC50": 28.9},
      {"smiles": "COc1cc2c(c(O)c1OC)-c1ccc(O)cc1CC2", "note": "[EPHEMERANTHOL A]", "IC50": 12},
      {"smiles": "COc1c(O)c(O)cc2c1-c1c(O)cccc1CC2", "note": "[EPHENERANTHOL C]", "IC50": 17.6},
      {"smiles": "COc1cc(O)cc(CCc2ccc(OC)c(OC)c2)c1", "IC50": "> 50"},
      {"smiles": "COc1c(O)cc2ccc3c(OC)ccc(O)c3c2c1OC", "IC50": 20.4},
      {"smiles": "COc1cc(O)cc2c1-c1c(O)cccc1CC2", "note": "[HIRCINOL]", "IC50": 26.4},
      {"smiles": "COc1cc(CCc2cc(OC)c(O)c(OC)c2)ccc1O", "note": "[MOSCATILIN]", "IC50": 27.6},
      {"smiles": "N=C(N)NN", "note": "[PIMAGEDINE]", "IC50": 17.5},
      {"smiles": "COc1cc2c(c(OC)c1O)-c1ccc(O)cc1CC2", "note": "[FLAVANTHRIDIN]", "IC50": 34.1},
      {"smiles": "COc1cc(O)c2c(c1)CCc1cc(O)ccc1-2", "note": "[LUSIANTHRIDIN]", "IC50": 9.6},
      {"smiles": "COc1c(O)cc2c(c1OC)-c1ccc(O)cc1CC2", "note": "[ERIANTHRIDIN]", "IC50": 19.5},
      {"smiles": "COc1cc(O)cc(CCc2ccc(O)c(OC)c2)c1", "note": "[GIGANTOL]", "IC50": "> 50"},
      {"smiles": "COc1cc2ccc3cc(O)ccc3c2c(OC)c1O", "IC50": 35.7}
    ]}
  ]
}
